This passage reports GI50, inhibition of growth and Activity results from ChEMBL document CHEMBL3865789, “Synthesis and biological evaluation of isomeric methoxy substitutions on anti-cancer indolyl-pyridinyl-propenones: Effects on potency and mode of activity” (2016).

A short description of assay [1]: Growth inhibition of human U251 cells after 48 hrs by sulforhodamine B colorimetric assay. The format is functional. Particulars: U-251, 48 h. In a few lines: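 U251 glioblastoma cells kept in DMEM with 10% FBS at 37°C, 5% CO2. Compounds in DMSO; vehicle-only controls. SRB colorimetric read-out at a 48 h end-point. Mean ± S.D. of three separate SRB assays.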
(The SRB assay estimates cell density from bound dye.)

A short description of assay [2]: Growth inhibition of human U251 cells at 10 uM after 48 hrs by sulforhodamine B colorimetric assay relative to control. Format: functional. Particulars: U-251, 48 h, read-out: GI. In a few lines: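 U251 glioblastoma cells kept in DMEM with 10% FBS at 37°C, 5% CO2. Compounds in DMSO; vehicle-only controls. SRB colorimetric read-out at a 48 h end-point. GI50 relative to untreated control calculated by the NCI-60 protocol; top concentration tested 10 μM. Mean ± S.D. of three separate SRB assays.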

The subject of assay [3] is U-251. The experiment in a line: Mitotic arrest in human U251 cells assessed as accumulation at G2/M phase at >=500 nM after 24 hrs by propidium iodide staining based flow cytometric analysis. Format: functional, cell-based. The method, boiled down: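 U251 cells seeded at 3.5 × 10^5 per 60 mm dish and treated the next day for 24 h. Attached and detached cells were harvested by trypsin and fixed in ice-cold 70% ethanol. They were then suspended in PBS with 6.25 mM MgSO4 and 1 mM CaCl2, RNase A-treated at 37 °C for 15 min and stained with propidium iodide. DNA content was read by flow cytometry.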
Background: In flow cytometry, cells or beads pass a laser one at a time.

Assay [4] concerns U-251. The experiment in a line: Induction of methuosis in human U251 cells assessed as vacuolization at 2.5 uM after 48 hrs by phase contrast microscopic analysis. Format: functional, cell-based.
For assay [5], the system named is U-251. The experiment in a line: Induction of methuosis in human U251 cells assessed as formation of membrane blebs on cell surface at 2.5 uM after 48 hrs by phase contrast microscopic analysis. Format: functional, cell-based.
Assay [6] deals with U-251. The experiment in a line: Induction of methuosis in human U251 cells assessed as rounding of cell body at 2.5 uM after 48 hrs by phase contrast microscopic analysis. The format is functional, cell-based.
Assay [7] concerns U-251. The experiment in a line: Induction of microtubule disruption in human U251 cells up to 2.5 uM by DAPI staining based immunofluorescence microscopy. Format: cell-based. The method, boiled down:
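U251 cells seeded on glass coverslips, 350,000 per 60 mm dish. One day later, fresh medium with compound at the stated concentrations was added for 24 h. Cells were fixed and stained with monoclonal anti-α-tubulin, then Alexa Fluor 568 goat anti-mouse IgG. Nuclei counterstained with DAPI.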

The test system of assay [8] is U-251. The experiment in a line: Induction of methuosis in human U251 cells assessed as rounding of cell body at 2.5 uM after 24 hrs by phase contrast microscopic analysis. Format: functional, cell-based.
Assay [9] has as its system U-251. The assay is described as follows: Induction of methuosis in human U251 cells assessed as cell detachment from dish at 2.5 uM after 24 hrs by phase contrast microscopic analysis. Format: functional, cell-based.

The GI50 is the concentration giving 50% growth inhibition. High values mean less potent growth inhibition, low ones more potent growth inhibition.

The source made the active and inactive calls. The calls are words filed in the database; no cut-off is given here.

As for `COc1cc2[nH]c(C)c(/C=C/C(=O)c3ccncc3)c2cc1OC`, the GI50 in assay [1] is greater than 10 µM. Also, the inhibition of growth at 10 µM in assay [2] is less than 50%.
The like results for `COc1ccc2c(c1)c(/C=C/C(=O)c1ccncc1)c(C)n2C` were, in that order, greater than 10 µM and less than 50%.
The like results for `COc1ccc2c(/C=C/C(=O)c3ccncc3)c(C(F)(F)F)[nH]c2c1` were, in that order, greater than 10 µM and less than 50%.
For the compound `COc1cc(OC)c(C(=O)/C=C/c2c(C)[nH]c3ccc(OC)cc23)c(OC)c1`, the 50% growth inhibitory concentration (GI50) in assay [1] came out at 3.74 µM.
`COc1cccc2c(/C=C/C(=O)c3ccncc3)c(C)[nH]c12`: halving of growth in assay [1] (GI50) required 4.42 µM.
`COc1ccc2c(/C=C/C(=O)c3ccncc3)c(C)[nH]c2c1` gave a GI50 in [1] of 0.09 µM. Further, the outcome in the assay with U-251 [3], in the assay with U-251 [4], in the assay on U-251 [5], in the assay with U-251 [6], in the assay on U-251 [7] and with U-251 [8] was Active. The outcome in the assay on U-251 [9] was Active.
Consider `COc1cccc2[nH]c(C)c(/C=C/C(=O)c3ccncc3)c12`, for which the GI50 in assay [1] stood at 8.67 µM. In addition, in the assay with U-251 [4], the result was Active.
`COc1ccc2[nH]c(C)c(/C=C/C(=O)c3cc(OC)c(OC)c(OC)c3)c2c1` came in with a GI50 in assay [1] greater than 10 µM. In addition, the inhibition of growth at 10 µM in [2] was less than 50%.
